Measurements published in ChEMBL document CHEMBL4680079, “Discovery of a Quinoline-4-carboxamide Derivative with a Novel Mechanism of Action, Multistage Antimalarial Activity, and Potent in Vivo Efficacy” (J Med Chem, 2016).
Converted amounts (≈) assume the structure as drawn.

Experiments:
Plasmodium falciparum = assay: Antiplasmodial activity against chloroquine-sensitive Plasmodium falciparum 3D7 infected in human red blood cells assessed as growth inhibition by SYBR Green fluorescence assay; type: functional, organism-based, RBC; conditions: 3D7, Erythrocyte
Procedure, shortened: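 P. falciparum 3D7 grown in 5% human red cells in RPMI 1640 (pH 7.3) with 0.5% Albumax II, hypoxanthine and gentamicin at 37°C under 1% O₂/3% CO₂. Growth measured by SYBR green fluorescence (ex 485/em 528 nm), with mefloquine as assay control. EC50 calculated.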

[1] = Intrinsic clearance in Sprague-Dawley rat liver microsomes at 0.5 uM in presence of NADPH incubated upto 30 mins by UPLC-MS/MS analysis; type: ADME, Microsome; conditions: 0.5 h
Procedure, shortened: (§1)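 Compound at 0.5 μM incubated with female CD1 mouse, male Sprague-Dawley rat or pooled human liver microsomes (0.5 mg/mL, 50 mM potassium phosphate, pH 7.4). Reaction started with excess NADPH. Samples taken at 0-30 min, quenched in acetonitrile, analysed by UPLC-MS/MS. Verapamil used as control, single time course.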

Plasmodium berghei [2] = assay: Antiplasmodial activity against Plasmodium berghei ANKA infected in NMRI mouse assessed as survival days at 1 mg/kg, po QD for 4 days; type: functional; conditions: time 4 day
[3] = Volume of distribution at steady state in Sprague-Dawley rat at 1 mg/kg, iv administered as bolus dose by UPLC-MS/MS analysis; type: ADME, organism-based; conditions: Sprague-Dawley, in vivo, read-out: Vdss
Procedure, shortened: (§2)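 Male Sprague Dawley rats (n=3/route) received an iv bolus solution at 1 mg free base/kg (5 mL/kg; 5% DMSO in saline). Blood sampled from 5 min to 30 or 48 h post-dose, mixed with two volumes water, frozen, then analysed by UPLC-MS/MS. Parameters derived from the blood concentration-time curve.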

[4] = Permeability of the compound at 10 uM incubated for 5 hrs by UPLC-MS/MS analysis based PAMPA method; type: ADME; conditions: read-out: permeability
Procedure, shortened: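 PAMPA run on a lipid-oil-lipid tri-layer filter at pH 7.4. Compound at 10 μM in PBS (DMSO ≤5%) in donor wells, PBS in acceptor wells, kept 5 h at room temperature. Both compartments quantified by UPLC-MS/MS. Data accepted only when recovery exceeded 70%.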

[5] = Tmax in Sprague-Dawley rat at 3 mg/kg, po administered via gavage by UPLC-MS/MS analysis; type: ADME, organism-based; conditions: in vivo
Procedure, shortened: (§3)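 Oral gavage solution, 3 mg free base/kg (10 mL/kg; 0.5% w/v HPMC, 0.4% v/v Tween 80, 0.5% v/v benzyl alcohol), given to male Sprague Dawley rats (n=3). Blood taken at 5, 15, 30 min and 1, 2, 4, 6, 8, 24, 30 h, mixed with two volumes water, analysed by UPLC-MS/MS.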

[6] = Cmax in Sprague-Dawley rat at 3 mg/kg, po administered via gavage by UPLC-MS/MS analysis; type: ADME, organism-based; design: route oral, dose 3 mg/kg; conditions: in vivo; procedure, shortened: as §3
[7] = Clearance in Sprague-Dawley rat blood at 1 mg/kg, iv administered as bolus dose by UPLC-MS/MS analysis; type: ADME, organism-based; procedure, shortened: as §2
[8] = Oral bioavailability in Sprague-Dawley rat at 3 mg/kg administered via gavage by UPLC-MS/MS analysis; type: ADME, organism-based; conditions: in vivo; procedure, shortened: as §3
[9] = Half-life in Sprague-Dawley rat at 1 mg/kg, iv administered as bolus dose by UPLC-MS/MS analysis; type: ADME, organism-based; conditions: Sprague-Dawley, in vivo; procedure, shortened: as §2
MRC5 = assay: Antiproliferative activity against human MRC5 cells assessed as reduction in cell viability after 68 hrs by resazurin dye based fluorescence assay; conditions: MRC5, 68 h
Procedure, shortened: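 MRC-5 fibroblasts plated overnight as monolayers, exposed to compound pre-diluted in MEM for 68 h. Resazurin then added (final 50 μM) for 3 h, fluorescence read at ex 528/em 590 nm. Signal converted to % inhibition against high- and no-inhibition controls. Plates accepted at Z' > 0.5.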

[10] = Intrinsic clearance in human liver microsomes at 0.5 uM in presence of NADPH incubated upto 30 mins by UPLC-MS/MS analysis; type: ADME, Microsome; conditions: 0.5 h; procedure, shortened: as §1
Plasmodium berghei [11] = assay: Antiplasmodial activity against Plasmodium berghei ANKA infected in NMRI mouse assessed as reduction in parasitemia at 1 mg/kg, po QD for 4 days; type: functional; design: scale not given: the % may be the effect or the level left; conditions: time 4 day
Procedure, shortened: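 Female NMRI mice (n=3 per group, randomized, not blinded) infected with GFP-transfected P. berghei ANKA. Oral dosing once daily for 4 days in 10% DMSO/40% PEG400/50% water or HPMC suspension vehicle. Parasitaemia measured by flow cytometry on blood collected 96 h after infection. Mice watched for toxicity over 4 h post-dose each day.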

[12] = Intrinsic clearance in CD1 mouse liver microsomes at 0.5 uM in presence of NADPH incubated upto 30 mins by UPLC-MS/MS analysis; type: ADME, Microsome; conditions: 0.5 h; procedure, shortened: as §1
[13] = Kinetic aqueous solubility of the compound by laser nephelometry; type: physicochemical; conditions: read-out: Kinetic_solubility
Procedure, shortened: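 Kinetic solubility measured by laser nephelometry. DMSO serial dilutions diluted into water to give final 100–5 μg/mL at 1.0% DMSO. Read immediately, in triplicate aliquots.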

[14] = AUC in Sprague-Dawley rat at 3 mg/kg, po administered via gavage by UPLC-MS/MS analysis; type: ADME, organism-based; design: dose 3 mg/kg; conditions: in vivo; procedure, shortened: as §3

O=C(NCCN1CCCC1)c1cc(-c2ccc(CN3CCOCC3)cc2F)nc2ccc(F)cc12
EC50 (Plasmodium falciparum): 2 nM | CLH [1]: < 0.5 mL/min/g | Survival (Plasmodium berghei [2]): 14 days | Vd [3]: 10 L/kg | Papp at 5 h, 10 µM [4]: 13.2 ×10⁻⁶ cm/s | Tmax [5]: 8 h | Cmax [6]: 29 ng/mL | clearance [7]: 32 mL/min/kg | bioavailability [8]: 33% | half-life [9]: 240 min | EC50 (MRC5): 41 µM | CLH [10]: 1.5 mL/min/g | Activity (Plasmodium berghei [11]): 99.9% | CLH [12]: < 0.5 mL/min/g | solubility kinetic [13]: 208 µM (≈ 100 µg/mL) | AUC [14]: 507 ng·h/mL
